Holding throughout (type): functional, cell-based
For one test, the system named is KB. Put plainly: Cytotoxicity against human KB cells after 72 hrs by MTT assay. Summed up:
(§1)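 Log-phase cells: KB, CNE2, MGC-803 and GLC-82 grown in RPMI 1640 + 10% fetal calf serum; MCF-7 in DMEM + 10% fetal calf serum. Seeded at 1.5×10⁴ cells/mL (KB), 2.0×10⁴ (CNE2, MGC-803, GLC-82) or 2.5×10⁴ (MCF-7), 37 °C, 5% CO₂, 24 h. Compound exposure 72 h, 37 °C. MTT (5 mg/mL saline stock) 3 h. A570, reference 655 nm. IC₅₀ versus untreated control, ≥3 experiments.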
(In general: Formazan colour is commonly taken as a measure of viable cells.)

Test [1] can be described thus: Cytotoxicity against human CNE2 cells after 72 hrs by MTT assay. Conditions: CNE-2, 72 h. In short, it runs like this:
as §1

A further test deals with MGC-803. The experiment in a line: Cytotoxicity against human MGC803 cells after 72 hrs by MTT assay. Conditions: MGC-803, 72 h. In short, it runs like this: as §1
The subject of a further test is MCF7. The experiment in a line: Cytotoxicity against human MCF7 cells after 72 hrs by MTT assay. Conditions: MCF7, 72 h. In short, it runs like this: as §1
Test [2] can be described thus: Cytotoxicity against human GLC82 cells after 72 hrs by MTT assay. Conditions: GLC82, 72 h. Summed up:
as §1

By IC50 is commonly meant the midpoint of a concentration-inhibition curve.

Take `COc1cc2ncnc(NNC(=S)NC(=O)c3ccc(C)cc3)c2cc1OC`: the IC50 in the test with KB was determined as 24.2 µM; in test [1], 33.3 µM; in the test with MGC-803, 19.7 µM; with MCF7, 22.3 µM; in test [2], 29.9 µM.
For `Cc1ccccc1C(=O)NC(=S)NNc1ncnc2ccccc12` the same measures were 2.77 µM, 5.46 µM, 4.24 µM, 16.5 µM and 13.2 µM.
As to `COc1cc2ncnc(NNC(=S)NC(=O)c3ccccc3Cl)c2cc1OC`, the IC50 with KB is 3.56 µM; in test [1], 9.67 µM; in the test with MGC-803, 6.44 µM; in the test with MCF7, 23.1 µM; in test [2] it was 10 µM.
On the same counts, the results for `O=c1[nH]cc(F)c(=O)[nH]1` [FLUOROURACIL] are 8.28 µM, 15.1 µM, 18.5 µM, 14.2 µM and 17.4 µM.
For `COc1cc2ncnc(NNC(=S)NC(=O)c3ccc(Cl)cc3)c2cc1OC` the same measures were 4.59 µM, 7.53 µM, 3.71 µM, 8.94 µM and 9.62 µM.
For `O=C(NC(=S)NNc1ncnc2ccccc12)c1ccc(C(F)(F)F)cc1` the same measures were 7.92 µM, 22.5 µM, 10.6 µM, 8.05 µM and 12.2 µM.
On to `O=C(NC(=S)NNc1ncnc2ccccc12)c1cccc(Cl)c1`, for which the IC50 in the test on KB was 4.74 µM; in test [1], 2.92 µM; in the test with MGC-803 it was 4.54 µM; with MCF7, 3.54 µM; in test [2], 3.24 µM.
On the same counts, the results for `O=C(NC(=S)NNc1ncnc2ccccc12)c1ccccc1` are 2.33 µM, 1.49 µM, 6.99 µM, 5.96 µM and 8.37 µM.
On the same counts, the results for `COc1cc2ncnc(NNC(=S)NC(=O)c3ccccc3)c2cc1OC` are 3.77 µM, 8.18 µM, 3.05 µM, 6.99 µM and 6.55 µM.
On the same counts, the results for `Cc1ccc(C(=O)NC(=S)NNc2ncnc3ccccc23)cc1` are 10.1 µM, 17.2 µM, 3.76 µM, 7.82 µM and 11.2 µM.
Turning to `O=C(NC(=S)NNc1ncnc2ccccc12)c1ccc(Cl)cc1`, the IC50 in the test with KB was found to be 3.94 µM; in test [1], 1.53 µM; with MGC-803 it was 1.86 µM; with MCF7, 5.96 µM; in test [2], 6.68 µM.
For `COc1cc2ncnc(NNC(=S)NC(=O)c3ccccc3OC)c2cc1OC` the same measures were 3.85 µM, 8.41 µM, 1.59 µM, 8.8 µM and 16 µM.
For `COc1cc2ncnc(NNC(=S)NC(=O)c3ccccc3F)c2cc1OC` the same measures were 4.07 µM, 12.7 µM, 2.39 µM, 8.5 µM and 8.64 µM.
On the same counts, the results for `COc1cc2ncnc(NNC(=S)NC(=O)c3ccc(F)cc3)c2cc1OC` are 4.53 µM, 16.1 µM, 8.3 µM, 25.8 µM and 15.3 µM.
`O=C(NC(=S)NNc1ncnc2ccccc12)c1ccc(F)cc1`: the IC50 in the test with KB worked out at 1.87 µM; in test [1] it was 2.84 µM; in the test with MGC-803, 3.6 µM; in the test on MCF7, 4.59 µM; in test [2], 6.07 µM.
For `COc1cc2ncnc(NNC(=S)NC(=O)c3cccc(Cl)c3)c2cc1OC` the same measures were 4.83 µM, 7.46 µM, 4.06 µM, 11.5 µM and 8.37 µM.
For `O=C(NC(=S)NNc1ncnc2ccccc12)c1ccccc1F` the same measures were 2.51 µM, 4.61 µM, 5.01 µM, 5.02 µM and 6.46 µM.
For `COc1ccccc1C(=O)NC(=S)NNc1ncnc2ccccc12` the same measures were more than 50 µM, 15.7 µM, 14.3 µM, 8.7 µM and 9.5 µM.
`O=C(NC(=S)NNc1ncnc2ccccc12)c1ccccc1Cl`: the IC50 in the test with KB came to 7.71 µM; in test [1], 6.09 µM; in the test with MGC-803, 9.14 µM; in the test on MCF7, 10.5 µM; in test [2], 10.8 µM.
For `COc1cc2ncnc(NNC(=S)NC(=O)c3ccc(C(F)(F)F)cc3)c2cc1OC` the same measures were 8.84 µM, 16.5 µM, 9.28 µM, 16.8 µM and 16.5 µM.
For `COc1cc2ncnc(NNC(=S)NC(=O)c3ccccc3C)c2cc1OC` the same measures were 11.4 µM, 10.5 µM, 11.1 µM, 19.3 µM and 21.5 µM.
